# GPR7 antag = GPR7 receptor antagonists, primary screen, cell-based, fluorescence, single concentration. GPR7-expressing cells, fluorescence antagonist assay. Neuropeptides B/W receptor type 1 (Homo sapiens), P48145. 290,000 tested, 1.1% active. inhibition, % at 4.4 µM; in the data active means inhibition above about 16%, passing the limit was not always enough;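 further: cells stimulated with the agonist NPW; 0% = agonist with vehicle and 100% = vehicle without agonist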
# Target sequence (P48145 whole entry, looked up): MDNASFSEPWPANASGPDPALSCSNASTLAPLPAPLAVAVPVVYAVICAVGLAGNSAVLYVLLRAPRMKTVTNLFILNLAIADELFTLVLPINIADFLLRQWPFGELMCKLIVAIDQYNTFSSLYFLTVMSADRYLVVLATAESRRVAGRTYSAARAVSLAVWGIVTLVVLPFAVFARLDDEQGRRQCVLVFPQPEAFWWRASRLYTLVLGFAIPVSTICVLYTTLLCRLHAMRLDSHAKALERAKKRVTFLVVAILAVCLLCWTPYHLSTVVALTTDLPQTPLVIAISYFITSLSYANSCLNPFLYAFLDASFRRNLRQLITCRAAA
# T cruzi inh = inhibitors of intracellular T. cruzi growth, primary screen, luminescence, NIH3T3 host cells; T. cruzi beta-gal in NIH3T3, 90 h; inhibition, % (concentration not given with the values); 300,000 tested, 1.4% active; AID 1885, 2009;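 active means mean inhibition across valid replicates above about 55%, limit read from the data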;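 further: signal also drops with host cell toxicity which is not excluded here; 0% = plate median of DMSO wells and 100% = zero luminescence signal; higher percent means less beta-gal luminescence so fewer parasites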
#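 Test system: β-gal T. cruzi (Tulahuen C4) inside NIH/3T3 cells / Quantity: 5,000 cells/well / Measured by: luminescence from GalScreen with 0.05% NP40, read after 60 min / Medium: DMEM plus 2% FBS / Measure: parasite load inhibition, % / Reagent: Tulahuen C4 trypomastigotes, 5000/well / Schedule: co-culture of at least 90 h after 3 h attachment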
# Jurkat NFkB inh = inhibitors of induced NF-kB luciferase reporter, primary screen, TCR NF-kB activation inhibitor project, cell-based, luminescence, uHTS; inhibition, % at 4 µM; AID 435003, 2010; 330,000 tested, 0.53% active; Jurkat, PMA/ionomycin-induced NF-kB luciferase reporter; in the data active means inhibition above about 50%
# HSF1 activator = HSF-1 activators, primary screen, NIH3T3-HGL cells, MG132 stress, luminescence, single point | NIH3T3-HGL HSF-1 luciferase reporter, 8 h; 100% = twice DMSO control signal | activation, % at 9 µM | 300,000 tested, 1.7% active;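 active means mean replicate activation of at least 50% with a set share of replicates each reaching 50%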;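 further: 0% = median of the neutral control wells and 100% = twice that signal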
# HSF1 inh = HSF1 inhibitors in luciferase reporter cells, primary screen, cell-based, NIH3T3, luminescence; AID 2098, 2009; NIH3T3-HGL HSE-luciferase, MG132-induced, luminescence 8 h; active compounds read low; activity change, negative = inhibition, % at 7.5 µM (by protocol); 300,000 tested, 0.77% active;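 active means more than half of replicate wells show activity change below -50%, luminescence cut by over half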;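 further: luciferase reports HSF-1 transcriptional activity via heat shock element; 0% = median of DMSO wells and -100% = zero luminescence signal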
# 697 NFkB inh = inhibitors of PMA/ionomycin-induced NF-kB reporter, 697 cells, primary screen, B-cell NF-kB inhibitor project, cell-based, luminescence, uHTS; 697 B-cell NF-kB luciferase reporter, 16 h; inhibition, % at 4 µM; 330,000 tested, 0.33% active; AID 435022, 2010; in the data active means inhibition above about 35%
# An asterisk follows results filed as active; / = no result given. This is a sample that favours compounds with a hit; in the whole collection about 4.8% have one here.
SMILES,GPR7 antag,T cruzi inh,Jurkat NFkB inh,HSF1 activator,HSF1 inh,697 NFkB inh
O=[N+]([O-])c1nn(-c2ccccc2)[n+]([O-])c1N1CCN(c2ccccc2)CC1,6,85*,10,13,1,18
COc1ccccc1C(=O)NCC(=O)OCC(=O)N1CC(C)OC(C)C1 (stereo not given),/,/,7,/,/,10
CS(=O)(=O)N(CC(=O)NC1CCCCC1)Cc1ccc(F)cc1,-8,-28,-12,1,5,-1
C[C@@H]1CN(c2c(F)c(N)c3c(=O)c(C(=O)O)cn(C4CC4)c3c2F)C[C@H](C)N1,-6,/,/,/,/,/
COc1ccc(C(Nc2cc(C)ccn2)c2ccc3ccc(C)nc3c2O)cc1 (stereo not given),-11,59*,6,-60,-43,5
O=C1c2ccccc2C2=Nc3ccccc3SC(c3ccc(Cl)cc3)C12 (stereo not given),-9,47,19,40,27,-21
Cc1ccc(OCCOCCNC(C)C)c(Br)c1,-6,14,1,-42,-30,5
Cc1cn2c(nc(=O)c3cccnc32)s1,2,-5,-6,-78,-75*,17
CCCc1cc(=O)[nH]c(SCC(=O)c2c(N)n(C3CC3)c(=O)[nH]c2=O)n1,/,/,-6,/,/,26
COc1ccc(CCN2CC(C(=O)N(C)Cc3ccc(C)o3)CCC2=O)cc1 (stereo not given),-4,3,-29,13,4,-53
COC(=O)c1ccc(NC(=O)COc2coc(CN3CCc4ccccc43)cc2=O)cc1,/,-6,21,-8,12,15
COc1cc(/C=C(/C(=O)c2cccs2)c2nc3ccccc3[nH]2)ccc1O,-5,-15,-2,82*,60,24
Cc1ccc(NC2c3ncccc3C(=O)N2C2CCCCC2)cc1 (stereo not given),-5,-8,7,67*,34,4
CN(Cc1ccccc1)C(=O)CCC1CCN(C(=O)CC2=CCCCC2)CC1,10,15,7,71*,44,-8
O=C(O)CSc1nnnn1-c1ccc2c(c1)OCCO2,0,-12,-15,70*,23,-10
O=C(O)CSc1cccc[n+]1[O-],8,-1,-1,10,0,15
CCN1CCN(c2ccc(S(=O)(=O)N3CCCCC3)cc2NC(=O)Cc2ccc(Cl)c(Cl)c2)CC1,/,63*,4,-25,-5,11
Cc1ccc(Cl)cc1N1CCN(C(=O)c2ccc(CN3CCOCC3)cc2)CC1,-7,56*,-2,2,1,-24
COc1ccc(/C=N/Nc2ncc(-c3ccccc3)cn2)c(OC)c1,-3,6,18,4,-1,5
COC(=O)c1ccc(NC(=O)Nc2ccc(F)cc2)cc1,8,5,-40,1,7,-21
COc1ccc(O)c(CN2CCN(CCCc3ccccc3)C(CCO)C2)c1 (stereo not given),4,-3,-10,11,1,3
COc1cc(/C=C(\C#N)c2nc3ccc(C)cc3[nH]2)c([N+](=O)[O-])cc1OC,-2,20,-3,64*,21,-10
Cc1cccc(NC(=O)CCNC(=O)c2ccco2)c1,-6,-1,-13,58*,3,-13
Cc1ccc(N=N/C(=C\O)C(=O)c2ccc(Cl)cc2)cc1,-11,-13,-5,-64,-64*,-24
CCN(CC(=O)Nc1cccc(C(C)=O)c1)S(=O)(=O)c1ccccc1,-16,-10,-16,-5,-10,-22
c1ccc(CN2CCN(Cc3c[nH]c4ccccc34)CC2)cc1,3,60*,18,-6,1,8
Cc1cc(C)c2c(N)c(C(=O)Nc3cccc(C)c3C)sc2n1,22,3,-25,52*,13,-16
CN(C)/C=C(/C(=O)c1ccc(Cl)cc1)S(=O)(=O)c1ccc(Cl)cc1,-8,6,-11,19,2,4
CCCCCC1CCC(c2n[nH]c(=S)n2C)CC1 (stereo not given),0,70*,2,7,-6,-7
